INS promoter act: activators of insulin promoter-driven GFP, primary screen, imaging, TRM-6 cells, eGFP reporter, cell count; plate-scaled: unstimulated 0, stimulated control 100; activation, % at 2 µM; 0.81% of 130,000 active;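 active = activation at 2 µM above a set limit, confirmed on inspection of the cell images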;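 note: share of cells whose green reporter signal exceeds an intensity cutoff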
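System: human fetal islet-derived TRM-6 cells with tamoxifen-inducible insulin promoter–eGFP reporter; input: seeding density of 1,000 cells per well; buffer or medium: Low-glucose (5.5 mM) medium with tamoxifen; incubation: compound exposure 48 h, 37 °C; measured by: high-content imaging of fixed cells with Hoechst nuclear stain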
An asterisk follows results filed as active; [ ] = dose if it differs, or a comment. This is one part of a sample in which hits are shown more often than they occur.

Results for CCCCn1c(=O)c(CCC(=O)OCC(=O)NC(=O)NCCC(C)C)nc2ccccc21 ?
INS promoter act: 0

How did COc1ccc(N2CCN(C(=O)CCNC(=O)c3ccccc3)CC2)cc1 do in these assays?
INS promoter act: -5

Results for COCCn1c(SCc2ccccc2F)nc2ccccc2c1=O ?
INS promoter act: -9

What do the screens show for `CCOc1cc(S(=O)(=O)n2nc(C)cc2C)ccc1F`?
INS promoter act: -50

What do the screens show for `Cc1c(NC(N)=O)c(=O)n(-c2ccccc2)n1C`?
INS promoter act: 248*

What do the screens show for `Cc1cc(NCCN2CCCCC2)n2c(nc3ccccc32)c1C#N`?
INS promoter act: 5

How did O=C(CSCc1ccccc1)N1CCN(c2ccccc2)CC1 do in these assays?
INS promoter act: 118

Results for CCCOc1c(Br)cc(C2C3=C(CCCC3=O)N(C)C3=C2C(=O)CCC3)cc1OC ?
INS promoter act: -3

Results for CCOC(=O)c1cc([N+](=O)[O-])c([N+](=O)[O-])cc1NC(C)=O ?
INS promoter act: 3

Results for CCCCOC(=O)c1ccc(N/C(=N\S(=O)(=O)c2ccccc2)c2ccccc2)cc1 ?
INS promoter act: -6

What do the screens show for `COc1ccc(C2(C(=O)Nc3ccc(C(=O)O)cc3)CCOCC2)cc1`?
INS promoter act: -95

Results for O=S1(=O)N=C2CCCCCN2C(c2ccc(Br)cc2)N1 (stereo unspecified) ?
INS promoter act: 6

Results for Cc1cc(-n2c(C)cc(C(=S)N3CCOCC3)c2C)ccc1Br ?
INS promoter act: 5

How did COC(=O)c1ccccc1NC(=O)c1ccc(COc2ccccc2)o1 do in these assays?
INS promoter act: 585*

Results for O=C(N/C(=C/c1cccnc1)C(=O)N1CCOCC1)c1ccccc1Br ?
INS promoter act: 3

How did O=C1c2ccccc2C(=O)c2c1cccc2N1CCCC1 do in these assays?
INS promoter act: 0

What do the screens show for `COc1cc(C(=O)c2ccccc2)c(OC)cc1C(=O)Nc1ccc(O)cc1`?
INS promoter act: -71

What do the screens show for `CCOC(=O)C1=CN(c2cccc(F)c2)C=C(C(=O)OCC)C1c1cc(OC)c(O)c([N+](=O)[O-])c1`?
INS promoter act: 0

How did Cc1ccc(NC(=O)C2CCCN(C(=O)c3ccc(Cl)cc3)C2)c(C)c1 (stereo unspecified) do in these assays?
INS promoter act: 8

What do the screens show for `O=C(CSc1nncs1)NC(=O)NC1CCCC1`?
INS promoter act: 0

How did CC1(C(=O)Oc2ccccc2)Cc2ccccc2C(=O)O1 (stereo unspecified) do in these assays?
INS promoter act: -7

What do the screens show for `O=C(Cn1nnc(-c2cccs2)n1)N1c2ccccc2Sc2ccc(C(F)(F)F)cc21`?
INS promoter act: -80

Results for COC(=O)c1cc(-c2ccc(Cl)cc2Cl)n[nH]1 ?
INS promoter act: -78

How did CC(=O)Oc1cccc(N2C(=O)c3ccc(C(=O)Nc4c[nH]c(=O)[nH]c4=O)cc3C2=O)c1 do in these assays?
INS promoter act: 214*

What do the screens show for `COc1ccccc1N1C(=O)C(Cl)=C(Nc2ccccc2O)C1=O`?
INS promoter act: 379*

What do the screens show for `Cc1ccc(-n2c(C)cc(C)c(C#N)c2=O)cc1C`?
INS promoter act: 0

What do the screens show for `O=P(OC1CCCCC1)(OC1CCCCC1)C(O)c1ccccc1` (stereo unspecified)?
INS promoter act: 104*

How did CCn1ncc(CN2CCCC(CNC(=O)c3ccc(F)cc3)C2)c1C (stereo unspecified) do in these assays?
INS promoter act: 4

What do the screens show for `O=C(Nc1ccccc1)O/N=C/c1ccccc1Cl`?
INS promoter act: 87*

How did CCc1ccc(NS(=O)(=O)c2cccc3nonc23)cc1 do in these assays?
INS promoter act: 0

How did OCCN(CCO)Cc1csc2ccccc12 do in these assays?
INS promoter act: 3

Results for CCOc1ccc(-c2nnn(CC(=O)NCc3ccccc3)n2)cc1 ?
INS promoter act: -6

Results for Cc1ccc(OC(=O)CCC(=O)NC(C)c2ccccc2)cc1 (stereo unspecified) ?
INS promoter act: -8

What do the screens show for `COc1cccc(C(=O)Nc2ccc(Cl)c(C(F)(F)F)c2)c1`?
INS promoter act: 8

How did Nc1ccc2nc(SCc3cccc(F)c3)sc2c1 do in these assays?
INS promoter act: -78

How did c1ccc(-c2nc3nc4ccccc4nc3n2Cc2ccco2)cc1 do in these assays?
INS promoter act: 200*

What do the screens show for `CC(C)CNc1cc(Cl)c(S(=O)(=O)NCC(C)C)cc1C(=O)O`?
INS promoter act: 0

How did COc1cccc(N/C=C/C(=O)c2ccc(Br)cc2)c1 do in these assays?
INS promoter act: 4

Results for CCOC(=O)c1sc2nc(C)c3c(c2c1N)CC(C)(C)OC3 ?
INS promoter act: -9

Results for Cn1ccnc1C(=O)c1cc(SCC(=O)NCc2ccccc2)nc2ccccc12 ?
INS promoter act: 0

How did Cn1c(=S)n(/N=C/c2ccc3c(c2)OCO3)c2ccccc21 do in these assays?
INS promoter act: -8

What do the screens show for `O=c1ccc(-c2ccc([N+](=O)[O-])cc2)nn1-c1ccccc1`?
INS promoter act: -6

What do the screens show for `COc1ccc(CCNC(=O)CSc2ccc(Br)cc2)cc1OC`?
INS promoter act: 0

What do the screens show for `CCCCC(C(=O)NC1CCCC1)N(Cc1ccco1)C(=O)Cn1nnc(-c2ccc(F)cc2)n1` (stereo unspecified)?
INS promoter act: 0

How did O=C(Nc1ccccc1O)c1cccc(S(=O)(=O)N2CCOCC2)c1 do in these assays?
INS promoter act: 462*

What do the screens show for `Cc1ccc(-c2cccc(NC(=O)C3C(C(=O)O)[C@@H]4C=C[C@H]3C4)c2)o1` (stereo partly specified)?
INS promoter act: 154*

Results for O=C1CCC(C(=O)Nc2cccc(Oc3ccccc3)c2)=NN1 ?
INS promoter act: 9

Results for Cc1oc2ccc(NS(=O)(=O)c3ccccc3)cc2c1C(=O)Nc1ccccc1 ?
INS promoter act: -3

What do the screens show for `COCCC(=O)N1CCCC(C(=O)c2ccc(Oc3ccccc3)cc2)C1` (stereo unspecified)?
INS promoter act: 542*

How did O=C(/C=C/c1ccc(OCCCF)cc1)NCc1ccc(Cl)cc1 do in these assays?
INS promoter act: 223*

How did CCSc1cc(N2CCOCC2)nc(-c2ccc(Cl)cc2)n1 do in these assays?
INS promoter act: 0

What do the screens show for `COc1cc(NC(=S)NCc2ccc(S(N)(=O)=O)cc2)c(OC)cc1Cl`?
INS promoter act: 9

Results for C/C(=N\n1cnnc1)c1ccc(C#N)cc1 ?
INS promoter act: -8

What do the screens show for `CC1(c2ccc(Cl)cc2)NC(=O)N(CC(=O)NC(=O)NCc2ccco2)C1=O` (stereo unspecified)?
INS promoter act: 0

What do the screens show for `CCOC(=O)CSc1ccc(S(=O)(=O)N(C)C2CCCCC2)cc1[N+](=O)[O-]`?
INS promoter act: -3

How did CCN1CCCC1CN(Cc1cc2ccc(C)cc2[nH]c1=O)C(=S)Nc1ccc(F)cc1 (stereo unspecified) do in these assays?
INS promoter act: 146

Results for COc1cccc(-c2cc(C(=O)NCC3CCCO3)c3ccccc3n2)c1 (stereo unspecified) ?
INS promoter act: 0

How did COc1ccc(NS(=O)(=O)c2ccc(OCC(=O)N3CCOCC3)cc2)cc1 do in these assays?
INS promoter act: 0

Source: PubChem (Columbia University Molecular Screening Center)
